ChEMBL document CHEMBL4130485, “Inhibitors of Yellow Fever Virus replication based on 1,3,5-triphenyl-4,5-dihydropyrazole scaffold: Design, synthesis and antiviral evaluation” (Eur J Med Chem, 2017)

What was measured:
[1] = Cytotoxicity against golden hamster BHK21 cells assessed as decrease in cell viability after 72 hrs by MTT assay; type: cell-based, Mesocricetus auratus, BHK-21
Summary of the method: (§1)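 Uninfected MDBK (6×10^5 cells/mL, 10% horse serum) or BHK (1×10^6 cells/mL, 10% FBS) cells in MEM-Earle with serial compound dilutions at 37 °C, 5% CO2, run in parallel with the antiviral assays. Viability read by MTT after 72 h. CC50 by linear regression; mean of three determinations.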

Yellow fever virus [2] = test: Antiviral activity against Yellow fever virus 17D vaccine (Stamaril Pasteur J07B01) infected in golden hamster BHK21 cells assessed as protection against virus-induced cytopathic effect after 3 to 4 days by MTT assay; type: functional, organism-based; settings: BHK-21
Summary of the method: (§2)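 BHK-21 cells (MDBK for BVDV) seeded at 5×10^4 (BHK) or 3×10^4 (MDBK) cells/well and grown overnight to confluence. Infected at m.o.i. 0.01 in maintenance MEM-Earle with 0.5% inactivated FBS. Serial compound dilutions added 2 h later (final 100, 20, 4, 0.8 µM; DMSO ≤0.1%). Viability read by MTT after 3–4 days at 37 °C. EC50 obtained by linear regression against untreated controls; mean of three determinations.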

[3] = Selectivity index, ratio of CC50 for golden hamster BHK21 cells to EC50 for Yellow fever virus 17D; type: toxicity; settings: read-out: Ratio CC50/EC50
Summary of the method: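 Selectivity index calculated as BHK-21 CC50 divided by YFV EC50, both from MTT assays.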

dengue virus type 2 = test: Antiviral activity against Dengue virus type 2 clinical isolate infected in golden hamster BHK21 cells assessed as protection against virus-induced cytopathic effect after 3 to 4 days by MTT assay; type: functional, organism-based; settings: BHK-21; summary of the method: as §2
West Nile virus = test: Antiviral activity against West Nile virus clinical isolate infected in golden hamster BHK21 cells assessed as protection against virus-induced cytopathic effect after 3 to 4 days by MTT assay; type: functional, organism-based; settings: BHK-21; summary of the method: as §2
[4] = Cytotoxicity against bovine MDBK cells assessed as decrease in cell viability after 72 hrs by MTT assay; type: cell-based, Bos taurus; settings: cattle; summary of the method: as §1
[5] = system: Bovine viral diarrhea virus 1; test: Antiviral activity against Bovine viral diarrhea virus NADL ATCC VR 534 infected in bovine MDBK cells assessed as protection against virus-induced cytopathic effect after 3 to 4 days by MTT assay; type: functional, organism-based, Bovine viral diarrhea virus 1-NADL; settings: Bovine viral diarrhea virus isolates and strains, ATCC VR 534, MDBK; summary of the method: as §2
[6] = Cytotoxicity against human MT4 cells assessed as decrease in cell viability after 96 hrs by MTT assay; type: cell-based
Summary of the method: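 Exponentially growing MT-4 cells seeded at 1×10^5 cells/mL in RPMI-1640 with 10% FBS and incubated with serial compound dilutions at 37 °C, 5% CO2. Viability read by MTT after 96 h. CC50 by linear regression versus untreated controls.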

[7] = system: Human immunodeficiency virus 1; test: Antiviral activity against HIV1 3B infected in human MT4 cells assessed as protection against virus-induced cytopathic effect after 4 days by MTT assay; type: functional, organism-based; settings: Human immunodeficiency virus 1, 3B, MT4, 96 h
Summary of the method: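 MT-4 cells (1×10^4/well) in RPMI with serial compound dilutions, infected with 100 CCID50 HIV-1 (m.o.i. 0.01). Viability read by MTT after 4 days at 37 °C. EC50 for 50% protection from cytopathicity obtained by linear regression versus untreated controls; mean of three determinations.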

[8] = system: Mammalian orthoreovirus 1; test: Antiviral activity against Reovirus 1 infected in golden hamster BHK21 cells assessed as protection against virus-induced cytopathic effect after 3 to 4 days by MTT assay; type: functional, organism-based; settings: Mammalian orthoreovirus 1, BHK-21; summary of the method: as §2
[9] = Cytotoxicity against African green monkey Vero 76 cells assessed as decrease in cell viability after 48 to 96 hrs by MTT assay; type: cell-based; settings: chlorocebus sabaeus
Summary of the method: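 Vero 76 cells seeded at 5×10^5 cells/mL in D-MEM with 10% FBS and incubated with serial compound dilutions at 37 °C, 5% CO2. Viability read by MTT after 48–96 h. CC50 by linear regression versus untreated controls.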

[10] = Antiviral activity against Human enterovirus B Faulkner ATCC VR 185 infected in African green monkey Vero 76 cells assessed as protection against virus-induced cytopathic effect after 3 days by crystal violet staining-based plaque reduction assay; type: functional, cell-based; settings: Faulkner ATCC VR 185, Vero 76, 72 h
Enterovirus C = test: Antiviral activity against Enterovirus C Sabin […] infected in African green monkey Vero 76 cells assessed as protection against virus-induced cytopathic effect after 2 days by crystal violet staining-based plaque reduction assay; type: functional, organism-based; settings: Vero 76, 48 h
Vaccinia virus = test: Antiviral activity against Vaccinia virus Lister ATCC VR 1549 infected in African green monkey Vero 76 cells assessed as protection against virus-induced cytopathic effect after 3 days by crystal violet staining-based plaque reduction assay; type: functional, organism-based; settings: Orthopoxvirus vaccinia, ATCC VR 1549, Vero 76, 72 h
Human alphaherpesvirus 1 = test: Antiviral activity against Human herpesvirus 1 KOS ATCC VR 1493 infected in African green monkey Vero 76 cells assessed as protection against virus-induced cytopathic effect after 3 days by crystal violet staining-based plaque reduction assay; type: functional, organism-based; settings: Human alphaherpesvirus 1, KOS, Vero 76, 72 h
[11] = system: Vesicular stomatitis Indiana virus; test: Antiviral activity against Vesicular stomatitis virus Indiana ATCC VR 158 infected in African green monkey Vero 76 cells assessed as protection against virus-induced cytopathic effect after 2 days by crystal violet staining-based plaque reduction assay; type: functional, organism-based; settings: ATCC VR 158, Vero 76, 48 h
Human orthopneumovirus = test: Antiviral activity against Human respiratory syncytial virus A2 ATCC VR 1540 infected in African green monkey Vero 76 cells assessed as protection against virus-induced cytopathic effect after 5 days by crystal violet staining-based plaque reduction assay; type: functional, organism-based; settings: ATCC VR 1540, Vero 76, 120 h
Yellow fever virus [12] = test: Potency index, ratio of azauridine EC50 to compound EC50 for Yellow fever virus 17D vaccine (Stamaril Pasteur J07B01); type: functional

Compound | CC50 at 72 h [1] | EC50 (Yellow fever virus [2]) | selectivity ratio [3] | EC50 (dengue virus type 2) | EC50 (West Nile virus) | CC50 at 72 h [4] | EC50 [5] | CC50 at 96 h [6] | EC50 [7] | EC50 [8] | CC50 [9] | EC50 [10] | EC50 (Enterovirus C) | EC50 (Vaccinia virus) | EC50 (Human alphaherpesvirus 1) | EC50 [11] | EC50 (Human orthopneumovirus) | Ratio EC50 (Yellow fever virus [12])
Cc1ccc(C2CC(c3ccccc3)=NN2c2ccc(S(N)(=O)=O)cc2)cc1 (configuration not stated) | 7 to 8 µM | 2.2 µM | 3.6 | > 8 µM | > 8 µM | 32 µM | > 32 µM | 40 µM | > 40 µM | > 7 µM | 20 µM | > 20 µM | > 20 µM | > 20 µM | > 20 µM | > 20 µM | > 20 µM | 10
Cc1cccc(C2CC(c3ccccc3)=NN2c2ccc(S(N)(=O)=O)cc2)c1 (configuration not stated) | 25 µM | > 25 µM | – | – | – | 23 µM | > 23 µM | 37 µM | > 37 µM | > 25 µM | 25 µM | > 25 µM | > 25 µM | > 25 µM | > 25 µM | > 25 µM | > 25 µM | 10
NS(=O)(=O)c1ccc(N2N=C(c3ccccc3)CC2c2cccc(Cl)c2)cc1 (configuration not stated) | 8 to 9 µM | 2.5 µM | 3.6 | > 9 µM | > 9 µM | 2 µM | > 2 µM | 41 µM | 10 µM | > 8 µM | 21 µM | > 21 µM | > 21 µM | > 21 µM | > 21 µM | > 21 µM | > 21 µM | 10
NS(=O)(=O)c1ccc(N2N=C(c3ccccc3)CC2c2ccccc2)cc1 (configuration not stated) | 15 µM | > 15 µM | – | – | – | 16 µM | > 16 µM | 42 µM | > 42 µM | > 15 µM | 22 µM | > 22 µM | > 22 µM | > 22 µM | > 22 µM | > 22 µM | > 22 µM | 10
NS(=O)(=O)c1ccc(N2N=C(c3ccc(Oc4ccccc4)cc3)CC2c2cccc(Cl)c2)cc1 (configuration not stated) | 9 to 10 µM | 2.2 µM | 4.5 | > 10 µM | > 10 µM | 6 µM | > 6 µM | 8 µM | > 8 µM | > 9 µM | 88 µM | > 88 µM | > 88 µM | > 88 µM | > 88 µM | > 88 µM | > 88 µM | 10
NS(=O)(=O)c1ccc(N2N=C(c3ccc(Oc4ccccc4)cc3)CC2c2ccc(Cl)cc2)cc1 (configuration not stated) | 7 to 8 µM | 1.9 µM | 4.2 | > 8 µM | > 8 µM | 19 µM | > 19 µM | 9 µM | > 9 µM | > 7 µM | 88 µM | > 88 µM | > 88 µM | > 88 µM | > 88 µM | > 88 µM | > 88 µM | 10
NS(=O)(=O)c1ccc(N2N=C(c3ccccc3)CC2c2ccccc2F)cc1 (configuration not stated) | 21 µM | > 21 µM | – | – | – | 19 µM | > 19 µM | 42 µM | > 42 µM | > 21 µM | 28 µM | > 28 µM | > 28 µM | > 28 µM | > 28 µM | > 28 µM | > 28 µM | 10
